CSN deneddyl inh: CSN deneddylation inhibition; AID 651999; actives 0.38% (n = 360,000); Purified CSN, SCF-Nedd8-OG deneddylation, fluorescence polarization; Q92905; inhibition, % at 12.5 µM;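 active means pattern-corrected inhibition above about 35%, with an unprinted fluorescence ratio check between 0.5 and 1.5, limit read from the data, passing the limit was not always enough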;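 further: 0% = enzyme with substrate and 100% = substrate without enzyme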
Target sequence (Q92905 whole entry, looked up, one chain of several): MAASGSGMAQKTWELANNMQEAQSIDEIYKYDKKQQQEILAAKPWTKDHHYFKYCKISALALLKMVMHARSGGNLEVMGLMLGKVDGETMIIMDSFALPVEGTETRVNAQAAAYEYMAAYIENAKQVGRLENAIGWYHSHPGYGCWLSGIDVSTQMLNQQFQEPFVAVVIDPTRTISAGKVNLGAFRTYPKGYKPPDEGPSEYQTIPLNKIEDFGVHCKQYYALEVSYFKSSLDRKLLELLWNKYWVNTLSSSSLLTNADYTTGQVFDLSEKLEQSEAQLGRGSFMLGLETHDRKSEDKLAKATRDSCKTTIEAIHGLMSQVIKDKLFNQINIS
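test system = HEK293T-derived human Csn5 enzyme | amount = 0.24 nM Csn5 enzyme, final concentration | medium = Tris/NaCl/DTT buffer, pH 7.5 | schedule = 90 min reaction at room temperature | signal = FP | evaluation = inhibition of Csn5 cleavage, % | compound dosing = single dose of 12.5 µM compound with 0.25% DMSO | probe or stimulus = 10 nM SCFSkp2-Nedd8OG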
LEDGF integ inh: blocks HIV-1 LEDGF/p75-dependent DNA integration. TR-FRET IN-LEDGF/p75 DNA integration, Eu/Cy5. inhibition, % at 3.7 µM. actives 0.64% (n = 370,000). AID 743269;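 active means inhibition above the screen-wide mean plus 3 SD, cut at about 13% in these data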;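 further: signal is the Cy5 over europium emission ratio at 671 and 618 nm; 0% = plate median of compound wells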
UHRF1 binding: blocks human UHRF1 binding to methylated DNA. actives 0.75% (n = 370,000). UHRF1 binding to methylated oligo, TR-FRET. inhibition, % at 4.4 µM. AID 687016. Q96T88; in the data active means inhibition above about 21%;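 further: UHRF1 SRA domain binding a hemimethylated CpG hairpin DNA probe; 0% = median of test compound wells and 100% = reference inhibitor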
rCAG RNA binder: binds r(CAG) RNA repeats; actives 1.3% (n = 370,000); r(CAG) RNA repeat, TO-PRO-1 dye displacement fluorescence; inhibition, % at 3 µM;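 active means inhibition above the plate cutoff, the mean of all test compounds on that plate plus 3 SD, cut at about 35% in these data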;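 further: 0% = DMSO alone and 100% = 100 µM mitoxantrone as full dye displacement; higher means more dye released from RNA so lower well fluorescence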
MBD2 DNA inh: inhibitors of human MBD2 binding to methylated oligonucleotide | Q9UBB5 | TR-FRET | inhibition, % at 4.4 µM | actives 0.31% (n = 370,000) | AID 686964; in the data active means inhibition above about 13%
Target sequence (Q9UBB5 whole entry, looked up): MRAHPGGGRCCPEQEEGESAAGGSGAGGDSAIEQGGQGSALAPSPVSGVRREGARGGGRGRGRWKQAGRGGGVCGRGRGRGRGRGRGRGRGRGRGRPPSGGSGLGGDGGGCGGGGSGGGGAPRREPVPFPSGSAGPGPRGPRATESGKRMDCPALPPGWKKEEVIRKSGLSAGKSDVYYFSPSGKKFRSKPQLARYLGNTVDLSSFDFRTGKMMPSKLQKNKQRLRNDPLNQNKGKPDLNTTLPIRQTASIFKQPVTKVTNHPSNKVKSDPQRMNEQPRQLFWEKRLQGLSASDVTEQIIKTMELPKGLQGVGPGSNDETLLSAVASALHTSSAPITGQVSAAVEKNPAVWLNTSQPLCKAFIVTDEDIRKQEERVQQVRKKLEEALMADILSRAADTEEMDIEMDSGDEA
ATG4B inhibitor: inhibitors of human ATG4B cysteine protease; Q9Y4P1; ATG4B cleavage of LC3-PLA2, NBD-HPC fluorescence, 1 h; inhibition, % at 8.33 µM; actives 0.51% (n = 340,000); AID 504462; in the data active means inhibition above about 40%
rCAG binder conf: r(CAG) RNA repeat binding, confirmation | TO-PRO-1 dye displacement fluorescence | AID 652065 | shares compounds with rCAG RNA binder | inhibition, % at 3 µM | actives 70% (n = 4,300);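 active means inhibition above a per-plate cutoff, the mean inhibition of sample wells plus 3 SD, cut at about 35% in these data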;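 further: loss of TO-PRO-1 fluorescence as compound displaces dye from 1x1 AA loop RNA; 0% = DMSO only wells and 100% = 100 µM mitoxantrone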
dCAG dye counter: disrupts DNA CAG TO-PRO-1 complex, flagging rCAG hits. shares compounds with rCAG RNA binder. d(CAG) DNA oligo TO-PRO-1 dye displacement, fluorescence. inhibition, % at 3 µM. actives 94% (n = 4,300);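 active means inhibition above its plate's cutoff, the mean test-well inhibition plus 3 SD, cut at about 4.8% in these data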;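 further: 0% = DNA dye mix with DMSO and 100% = 100 µM mitoxantrone; hits displace the dye from DNA and so lower well fluorescence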
DNA CAG DR: disrupts DNA CAG TO-PRO-1 complex in dose response; DNA CAG/GTC duplex TO-PRO-1 dye displacement fluorescence; AID 686960; actives 20% (n = 250); shares compounds with rCAG RNA binder; IC50, µM; in the data active means IC50 below about 10 µM
The depositor's hits bear a star; x = not tested or not shown. Sampled rows, rich in hits. Any-hit rate of the full collection: about 3.1%.

SMILES	CSN deneddyl inh	LEDGF integ inh	UHRF1 binding	rCAG RNA binder	MBD2 DNA inh	ATG4B inhibitor	rCAG binder conf	dCAG dye counter	others
C[C@@H]1CCCCO[C@H](CN(C)C(=O)CCC(F)(F)F)[C@H](C)CN([C@@H](C)CO)C(=O)c2cc(NS(=O)(=O)c3ccc(Cl)cc3)ccc2O1	x	0.1	3.9	13.2	-6.2	x	x	x
CCCn1nc(C(=O)Nc2cc(S(=O)(=O)Nc3ccc(OC)cc3)ccc2O)c2ccccc2c1=O	-1.8	-2.2	-3.5	61.5*	-6.0	-6.8	54.1*	18.8*
CN1C2=N[C@H](c3ccc(Br)cc3)CC(=O)N2/C(=C\c2ccccc2)[C@@H]1c1ccccc1	x	1.4	-0.6	x	0.3	x	x	x
CCOc1ccc(Cn2c(O)cc(=O)[nH]c2=O)cc1	13.6	0.7	-5.8	46.6*	-5.1	-9.8	12.0	4.0
COc1ccc2[nH]c3c(C)c4ccncc4c(C)c3c2c1	4.5	4.1	35.6*	37.4*	32.6*	-34.7	24.7	27.2*
COc1ccc(-c2csc(/C(C#N)=C(\O)CSc3nccn3C)n2)cc1OC	10.7	-1.0	-6.6	38.3*	-3.6	-0.1	59.0*	22.2*
O=C(Cc1ccc2c(c1)OCO2)N1CCC(n2nc(-c3ccccc3)oc2=O)CC1	x	3.2	-1.4	x	-1.5	x	x	x
Cc1cccc(CN2CCN(C3CN(Cc4cn(Cc5cccc(Cl)c5)nn4)S(=O)(=O)C3)CC2)c1 (stereo unspecified)	-5.0	3.2	19.2	0.1	10.2	x	x	x
Cc1cccc(NC(=S)NNC(=O)c2cc3c(s2)CCC(C)C3)c1C (stereo unspecified)	-3.4	0.6	-1.0	37.3*	-0.9	38.4	34.9*	11.8*
CCOC(=O)C1C(=O)CC(=O)C(C(=O)OCC)C1c1ccc(O)cc1 (stereo unspecified)	-4.5	0.6	2.9	36.3*	-1.4	x	2.7	0.8
Cc1ccc(C)c2nc3sc(C(=O)N4CCOCC4)c(N)c3cc12	-4.3	-0.3	20.3	11.4	-1.3	-9.2	x	x
O=C(Nc1ccc(F)cc1F)C1CCCN1S(=O)(=O)c1cccnc1 (stereo unspecified)	x	-4.5	0.2	2.1	2.6	x	x	x
C=CCN1[C@@H](C)COc2cc(F)ccc2S1(=O)=O	x	-3.9	-1.1	0.7	6.2	x	x	x
CCc1c(O)nc(SCC(=O)Nc2nc3ccccc3s2)n(C2CCCCC2)c1=O	8.7	-3.7	-0.8	39.8*	-0.1	-3.7	47.6*	15.2*
Cc1cc(C)cc(NC(=O)O[C@@H]2CC[C@@]34CCCN3C(=O)CCC[C@H]4C2)c1	x	0.4	0.3	x	-3.1	x	x	x
C[C@H]1[C@@H](NCc2ccccc2)CC[C@@]23CCCN2C(=O)CCC[C@@H]13	x	1.7	-0.7	x	-2.3	x	x	x
Cc1ccc(Nc2nc(-c3ccccc3)cs2)nc1	3.8	4.8	0.3	46.8*	-2.5	1.7	3.6	0.8
Cc1nn(-c2ccc(F)cc2)c(Cl)c1/C=C(\CC(=O)O)c1nc2ccccc2s1	-0.7	0.2	-2.3	38.4*	-6.4	4.9	44.9*	11.2*
CCOC(=O)[C@]12CCCC=C1N(CCCOC)C(=O)[C@@H]2CC(=O)N1CCCC1	x	5.6	0.7	-2.5	1.1	x	x	x
O=C(NCCO)c1cccc(-c2cnc3c(Nc4cccc(OC(F)(F)C(F)F)c4)nccn23)c1	0.0	0.2	-1.7	4.6	-10.2	x	x	x
Cc1ccc(S(=O)(=O)N2[C@@H](c3ccc(F)cc3)C(C(=O)O)=CC[C@H]2c2cccs2)cc1	2.8	4.9	-1.5	42.6*	2.2	-0.2	36.8*	9.9*
O=C1c2ccccc2-c2n[nH]c(=O)c3ccc(N4CCCCC4)c1c23	1.5	-3.6	-7.5	37.2*	-6.1	-20.0	12.7	6.8*
CSc1nc(=S)c2[nH]c(=S)[nH]c2[nH]1	1.6	2.9	-3.0	64.6*	-4.2	-2.0	67.6*	30.3*	DNA CAG DR=9.28*
Oc1ccccc1-c1nc2c3ccccc3c3ccccc3c2[nH]1	-0.3	2.1	1.3	56.3*	4.9	-18.1	39.4*	28.6*
O=C(NCC(c1ccco1)N1CCCCC1)c1ccc(S(=O)(=O)Nc2ccccc2Cl)cc1 (stereo unspecified)	3.5	0.1	1.2	43.1*	-2.7	-45.6	38.8*	8.8*
SMILES	CSN deneddyl inh	LEDGF integ inh	UHRF1 binding	rCAG RNA binder	MBD2 DNA inh	ATG4B inhibitor	rCAG binder conf	dCAG dye counter	others
C=CCN=C1NC(CCc2ccccc2)C(C(=O)OC)=C(C)N1Cc1cccc(C(F)(F)F)c1 (stereo unspecified)	x	-1.1	-1.2	9.3	-3.5	x	x	x
O=C(O)COc1ccc(/C=C/C(=O)c2ccc(C3CCCCC3)cc2)cc1	30.1	1.8	-0.8	48.2*	-4.9	19.1	67.9*	28.9*
COc1ccc(C2c3sc(=O)[nH]c3SC3C4CCC(C4)C23)cc1OC (stereo unspecified)	-0.1	3.6	-2.8	5.5	-1.7	7.3	x	x
Cc1ccc(-c2nc(-c3ccc(Cl)cc3)sc2CC(=O)O)c(C)c1	-5.9	2.6	0.1	44.9*	1.5	4.1	30.5	8.7*
C=CCNC(=O)c1onc(CSc2ccc(C(C)C)cc2)c1C(=O)O	3.6	0.0	4.2	37.8*	1.9	-6.2	24.5	3.7
Cc1noc(NS(=O)(=O)c2ccc(NC(=O)c3cc(=O)c4ccccc4o3)cc2)c1C	-0.9	0.6	1.9	36.7*	-0.3	-3.8	12.7	1.5
O=C(Cc1ccccc1)Nc1nnc(-c2cccnc2)s1	x	1.2	-3.5	0.9	2.7	x	x	x
COc1ccc([N+](=O)[O-])cc1NC(=S)NC(NC(=O)C(c1ccccc1)c1ccccc1)C(Cl)(Cl)Cl (stereo unspecified)	0.0	-3.5	4.4	46.9*	-2.7	-12.0	38.7*	23.4*
CCCCNC(=O)c1onc(CSc2cc(C)cc(C)c2)c1C(=O)O	-0.4	-1.3	1.9	35.3*	-3.5	-12.7	26.0	4.4*
COC(=O)[C@]12C[C@H](CC(=O)NCc3cccc(C(F)(F)F)c3)C(=O)N(Cc3ccc(Cl)cc3Cl)C1=C[C@H](COCc1ccccc1)O[C@@H]2C	x	-1.3	0.2	5.2	1.7	x	x	x
CCOC(=O)C1CCCN(c2nc(C)nc3c2oc2ccccc23)C1 (stereo unspecified)	-3.2	3.6	0.3	-3.9	-0.9	5.1	x	x
